Data reported in ChEMBL document CHEMBL5576048, “A Second-Generation Oral SARS-CoV-2 Main Protease Inhibitor Clinical Candidate for the Treatment of COVID-19” (J Med Chem, 2024).

Columns and labels:
[1] = Passive permeability across apical to basolateral side in dog RRCK cells incubated for 30 mins; format: ADME, cell-based, Canis lupus familiaris; details: mdckii-le, 0.5 h
[2] = target: Replicase polyprotein 1ab (Severe acute respiratory syndrome coronavirus 2, UniProt P0DTD1); assay: Inhibition of SARS-Cov-2 MPro assessed as inhibition constant by FRET assay
[3] = Metabolic stability in human liver microsome assessed as apparent intrinsic clearance in presence of NADPH incubated for 40 mins by LS-MS/MS analysis; format: ADME; details: microsomes
[4] = Lipophilicity, log D of compound at pH 7.4 by shake-flask method; format: physicochemical; details: buffer
SARS-CoV-2 [5] = assay: Antiviral activity against SARS CoV-2 USA_WA1/2020 infected in ACE2 enriched African green monkey Vero E6 cells assessed as reduction in virus-induced cytopathic effect measured after 3 days by celltiter-glo assay; format: functional, organism-based; details: Severe acute respiratory syndrome coronavirus 2, USA_WA1/2020, Vero C1008, 72 h
SARS-CoV-2 [6] = assay: Antiviral activity against SARS CoV-2 infected in African green monkey Vero E6 cells; format: functional, organism-based; details: Severe acute respiratory syndrome coronavirus 2, Vero C1008
[7] = AUC (0 to 24 hrs) in Wistar Hannover rat at 10 mg/kg, po administered as crystalline form in 2% Tween 80 (v/v) in 0.5% (w/v) methyl cellulose in water formulation by LC-MS/MS analysis; format: ADME, organism-based; details: in vivo
Outline: (§1)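 Male Wistar–Han rats in the fed state were dosed orally at 10 mg/kg, as amorphous solid in solution or crystalline solid in suspension, in 2% (v/v) Tween 80 in 0.5% (w/v) methyl cellulose in water. Parameters were calculated from plasma concentration–time data; mean and individual values given (n = 2). Oral F is set against a 1 mg/kg i.v. dose.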

[8] = Half life in Wistar Hannover rat at 1 mg/kg, iv by LC-MS/MS analysis; format: ADME, organism-based; details: in vivo
[9] = Tmax in Wistar Hannover rat at 10 mg/kg, po administered as ASD form in 2% Tween 80 (v/v) in 0.5% (w/v) methyl cellulose in water formulation by LC-MS/MS analysis; format: ADME, organism-based; details: in vivo
Outline: (§2)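 Parameters come from plasma concentration–time data as mean and individual values (n = 2); exposure for this form was reported as AUC0–∞. Oral F is referenced to a 1 mg/kg i.v. dose.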

[10] = Volume of distribution at steady state in Wistar Hannover rat at 1 mg/kg, iv by LC-MS/MS analysis; format: ADME, organism-based; details: in vivo, read-out: Vdss
[11] = Cmax in Wistar Hannover rat at 10 mg/kg, po administered as crystalline form in 2% Tween 80 (v/v) in 0.5% (w/v) methyl cellulose in water formulation by LC-MS/MS analysis; format: ADME, organism-based; details: in vivo; outline: as §1
[12] = Oral bioavailability in Wistar Hannover rat at 10 mg/kg administered as crystalline form in 2% Tween 80 (v/v) in 0.5% (w/v) methyl cellulose in water formulation by LC-MS/MS analysis; format: ADME, organism-based; details: in vivo; outline: as §1
[13] = Renal clerance in Wistar Hannover rat at 1 mg/kg, iv by LC-MS/MS analysis; format: ADME, organism-based; details: in vivo
[14] = AUC (0 to 24 hrs) in Wistar Hannover rat at 1 mg/kg, iv by LC-MS/MS analysis; format: ADME, organism-based; details: in vivo
[15] = Clearance in Wistar Hannover rat at 1 mg/kg, iv by LC-MS/MS analysis; format: ADME, organism-based; details: in vivo
[16] = AUC (0 to 24 hrs) in Wistar Hannover rat at 10 mg/kg, po administered as ASD form in 2% Tween 80 (v/v) in 0.5% (w/v) methyl cellulose in water formulation by LC-MS/MS analysis; format: ADME, organism-based; details: in vivo
[17] = Cmax in Wistar Hannover rat at 10 mg/kg, po administered as ASD form in 2% Tween 80 (v/v) in 0.5% (w/v) methyl cellulose in water formulation by LC-MS/MS analysis; format: ADME, organism-based; details: in vivo; outline: as §2
[18] = Tmax in Wistar Hannover rat at 10 mg/kg, po administered as crystalline form in 2% Tween 80 (v/v) in 0.5% (w/v) methyl cellulose in water formulation by LC-MS/MS analysis; format: ADME, organism-based; details: in vivo; outline: as §1
[19] = Oral bioavailability in Wistar Hannover rat at 10 mg/kg administered as ASD form in 2% Tween 80 (v/v) in 0.5% (w/v) methyl cellulose in water formulation by LC-MS/MS analysis; format: ADME, organism-based; details: in vivo; outline: as §2
in vivo [20] = details: Wistar Hannover, rat, po, 100 mg/kg
in vivo [21] = details: Wistar Hannover, rat, po, 10 mg/kg
[22] = AUC (0 to 24 hrs) in Wistar Hannover rat at 100 mg/kg, po administered as crystalline MTBE in 10% (v/v) ethanol/10% (v/v) capmul MCM/35% (v/v) PEG400/45% (v/v) Tween 80 formulation by LC-MS/MS analysis; format: ADME, organism-based; details: in vivo
in vivo [23] = details: Wistar Hannover, rat, po, 100 mg/kg; remark: listed apart in the source
[24] = AUC (0 to 24 hrs) in Wistar Hannover rat at 1000 mg/kg, po administered as crystalline MTBE in 10% (v/v) ethanol/10% (v/v) capmul MCM/35% (v/v) PEG400/45% (v/v) Tween 80 formulation by LC-MS/MS analysis; format: ADME, organism-based; details: in vivo
in vivo [25] = details: Wistar Hannover, rat, po, 1000 mg/kg
[26] = AUC (0 to 24 hrs) in Wistar Hannover rat at 10 mg/kg, po administered as crystalline MTBE in 10% (v/v) ethanol/10% (v/v) capmul MCM/35% (v/v) PEG400/45% (v/v) Tween 80 formulation by LC-MS/MS analysis; format: ADME, organism-based; details: in vivo
[27] = AUC (0 to 24 hrs) in Wistar Hannover rat at 100 mg/kg, po administered as crystalline anhydrous form in 2% (v/v) Tween 80/98% 0.5% (w/v) methyl cellulose in water formulation by LC-MS/MS analysis; format: ADME, organism-based; details: in vivo
Outline: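 Single high oral dose of 100 mg/kg in male Wistar–Han rats in the fed state, given as crystalline suspension in 2% (v/v) Tween 80 in 0.5% (w/v) methylcellulose in water. Parameters were derived from plasma concentration–time data and reported as mean ± S.D. (n = 3) or mean and individual values (n = 2).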

in vivo [28] = details: Wistar Hannover, rat, po, 1000 mg/kg; remark: listed apart in the source
[29] = AUC (0 to 24 hrs) in Wistar Hannover rat at 10 mg/kg, po by LC-MS/MS analysis; format: ADME, organism-based; details: in vivo; outline: as §1
[30] = Cmax in Wistar Hannover rat at 10 mg/kg, po by LC-MS/MS analysis; format: ADME, organism-based; details: in vivo; outline: as §1
[31] = Tmax in Wistar Hannover rat at 10 mg/kg, po by LC-MS/MS analysis; format: ADME, organism-based; details: in vivo; outline: as §1
[32] = Oral bioavailability in Wistar Hannover rat at 10 mg/kg by LC-MS/MS analysis; format: ADME, organism-based; details: in vivo; outline: as §1

Compound	permeability [1]	Ki [2]	CLH(app) [3]	logD [4]	EC50 (SARS-CoV-2 [5])	other results
COC(=O)N[C@H](C(=O)N1C[C@H](OC(F)F)C[C@H]1C(=O)N[C@H](C#N)C[C@@H]1CCNC1=O)C(C)(C)C	0.76 10^-6 cm/s	3.88 nM	< 7.12 µL/min/mg	0.6	450 nM	
COC(=O)N[C@H](C(=O)N1C[C@H](C(F)(F)F)C[C@H]1C(=O)N[C@H](C#N)C[C@@H]1CCCNC1=O)C(C)(C)C	0.4 10^-6 cm/s	0.17 nM	9.5 µL/min/mg	1.2	46.2 nM	
COC(=O)N[C@H](C(=O)N1C[C@H](C(F)(F)F)C[C@H]1C(=O)N[C@H](C#N)C[C@@H]1CC(O)NC1=O)C(C)(C)C (stereo not given in full)		13 nM				EC50 (SARS-CoV-2 [6]): 1650 nM
CNC(=O)N[C@H](C(=O)N1C[C@H]2[C@@H]([C@H]1C(=O)N[C@H](C#N)C[C@@H]1CCNC1=O)C2(C)C)C(C)(C)C	0.62 10^-6 cm/s		< 7.12 µL/min/mg	0.77		
CC(C)(C)[C@H](NC(=O)C(F)(F)F)C(=O)N1C[C@H](OC(F)F)C[C@H]1C(=O)N[C@H](C#N)C[C@@H]1CCNC1=O	1.25 10^-6 cm/s	2.83 nM	< 7.12 µL/min/mg	1.2	193 nM	AUC(0-t) [7]: 599 ng·h/mL; half-life [8]: 306 min; Tmax [9]: 45 min; Vd [10]: 1.05 L/kg; Cmax [11]: 272 ng/mL; bioavailability [12]: 11.9%; CL renal [13]: 4.5 mL/min/kg; AUC(0-t) [14]: 502 ng·h/mL; clearance [15]: 33.1 mL/min/kg; AUC(0-t) [16]: 212 ng·h/mL; Cmax [17]: 92.8 ng/mL; Tmax [18]: 30 min; bioavailability [19]: 4.2%
CC(C)(C)[C@H](NC(=O)C(F)(F)F)C(=O)N1C[C@H]2[C@@H]([C@H]1C(=O)N[C@H](C#N)C[C@@H]1CCNC1=O)C2(C)C	1.03 10^-6 cm/s			1.9	81.4 nM	Tmax (in vivo [20]): 45 min; Tmax (in vivo [21]): 90 min; AUC(0-t) [22]: 68300 ng·h/mL; Tmax (in vivo [23]): 84 min; AUC(0-t) [24]: 746000 ng·h/mL; Cmax (in vivo [25]): 88300 ng/mL; AUC(0-t) [26]: 3190 ng·h/mL; AUC(0-t) [27]: 18000 ng·h/mL; Tmax (in vivo [28]): 60 min
COC(=O)N[C@H](C(=O)N1C[C@H]2[C@@H]([C@H]1C(=O)N[C@H](C#N)C[C@@H]1CCNC1=O)C2(C)C)C(C)(C)C	0.61 10^-6 cm/s		8.1 µL/min/mg	1.2		
COC(=O)N[C@H](C(=O)N1C[C@H](C(F)(F)F)C[C@H]1C(=O)N[C@H](C#N)C[C@@H]1CCCNC1=O)C(C)C	0.63 10^-6 cm/s	1.13 nM	< 7.12 µL/min/mg	0.7	78.9 nM	AUC(0-t) [29]: 359 ng·h/mL; half-life [8]: 114 min; Tmax [9]: 22.8 min; Vd [10]: 0.55 L/kg; CL renal [13]: 7.6 mL/min/kg; Cmax [30]: 310 ng/mL; Tmax [31]: 22.8 min; bioavailability [32]: 7.7%; AUC(0-t) [14]: 467 ng·h/mL; clearance [15]: 35.6 mL/min/kg; AUC(0-t) [16]: 380 ng·h/mL; Cmax [17]: 177 ng/mL; bioavailability [19]: 8.1%
CC(C)(C)[C@H](NC(=O)C(F)(F)F)C(=O)N1C[C@H](C(F)(F)F)C[C@H]1C(=O)N[C@H](C#N)C[C@@H]1CCNC1=O	0.71 10^-6 cm/s	4.46 nM	13 µL/min/mg	1.4	65.5 nM	
COC(=O)N[C@H](C(=O)N1C[C@H](OC(F)(F)F)C[C@H]1C(=O)N[C@H](C#N)C[C@@H]1CCNC1=O)C(C)(C)C	2.05 10^-6 cm/s	0.63 nM	< 7.12 µL/min/mg	1	141 nM	AUC(0-t) [29]: 559 ng·h/mL; half-life [8]: 360 min; Vd [10]: 0.87 L/kg; CL renal [13]: 8.1 mL/min/kg; Cmax [30]: 358 ng/mL; Tmax [31]: 15 min; bioavailability [32]: 8.6%; AUC(0-t) [14]: 650 ng·h/mL; clearance [15]: 25.4 mL/min/kg
CC(C)(C)[C@H](NC(=O)C(F)(F)F)C(=O)N1C[C@H](OC(F)(F)F)C[C@H]1C(=O)N[C@H](C#N)C[C@@H]1CCNC1=O	1.12 10^-6 cm/s	0.71 nM	< 9.42 µL/min/mg	1.7	80.9 nM	
COC(=O)N[C@H](C(=O)N1C[C@H](C(F)(F)F)C[C@H]1C(=O)N[C@H](C#N)C[C@@H]1CCNC1=O)C(C)C	0.5 10^-6 cm/s	13.3 nM	< 7.12 µL/min/mg	0.9	488 nM	
